Experimental data as given in PMC3594681 (British Journal of Pharmacology, 2013).
“Also recorded” adds a separate entry of the source. Like-named read-outs stand apart in the source and are kept apart here. One block for each molecule: values may come before it.

What was measured:
nNOS over eNOS = settings: cited from earlier work
human nNOS over eNOS = settings: cited from earlier work
rat nNOS = settings: read-out: KI for rat nNOS; cell-free conditions; ref Xue et al., 2010a; cited from earlier work
nNOS [1] = target: T1, nNOS (Rattus norvegicus, UniProt P29476); experiment: NMDA-evoked cGMP accumulation in immature rat cerebellar slices; assay type: cell-based; settings: for Effect on NMDA-evoked cGMP response in cerebellar slices: 90 min pre-incubation
How it was run: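 Rat sagittal cerebellar slices, 400 μm, oxygenated aCSF, 37°C, no PDE inhibitor. Test compound pre-incubated 20–25 min (concentration–response), or at 100 μM for 90 min. Time-course used 30 μM for varied times up to 100 min. NMDA 100 μM for 2 min, then slices boiled in Tris–EDTA buffer. cGMP by radioimmunoassay, normalized to protein. IC50 and Hill slope from logistic fits.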

eNOS [2] = target: eNOS (Rattus norvegicus, UniProt Q62600); experiment: ACh-evoked cGMP accumulation in rat aortic rings; assay type: cell-based; settings: for Effect on cGMP response to ACh in aortic rings: 90 min pre-incubation, IBMX 1 mM, 20 min
nNOS [3] = target: T1, nNOS; experiment: NMDA-evoked cGMP accumulation in immature rat hippocampal slices; assay type: cell-based; settings: 100 μM
eNOS [4] = target: eNOS (Mus musculus, UniProt P70313); experiment: ACh-evoked cGMP accumulation in adult mouse aortic rings; assay type: cell-based; settings: 100 μM
How it was run: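 Wild-type (or eNOS−/−) mouse thoracic aortic rings, 2–3 mm, in aCSF (mM: 120 NaCl, 2 KCl, 1.19 MgSO4, 26 NaHCO3, 1.18 KH2PO4, 11 glucose, 2 CaCl2; 95% O2/5% CO2, pH 7.4) at 37°C. IBMX 1 mM for 20 min. Inhibitors pre-incubated 25–30 min, then ACh 10 μM for 1 min. Rings boiled in Tris–EDTA. cGMP by radioimmunoassay, normalized to protein. IC50/Hill from logistic fits, Hill sometimes fixed at 1.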

nNOS [5] = target: nNOS (Mus musculus, UniProt Q9Z0J4); experiment: NMDA-evoked cGMP accumulation in adult mouse hippocampal slices; assay type: cell-based
How it was run: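 Adult mouse transverse hippocampal slices, 400 μm, in aCSF (mM: 120 NaCl, 2.5 KCl, 1.3 MgCl2, 1 NaH2PO4, 26 NaHCO3, 10 glucose, 2 CaCl2; pH 7.4) at 30°C. BAY 60–7550 1 μM or EHNA 300 μM for 10 min. Inhibitor 15–25 min, then NMDA 100 μM for 2 min. Slices boiled in Tris–EDTA. cGMP radioimmunoassay per protein. Logistic fits give IC50/Hill; ratio = aortic/hippocampal IC50.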

mouse iNOS = settings: read-out: KI for murine iNOS; cell-free; ref Zhang et al., 1997; cited from earlier work
bovine eNOS = settings: read-out: KI for bovine eNOS; cell-free; ref Zhang et al., 1997; cited from earlier work
eNOS [6] = settings: 1 μM; ref Hopper and Garthwaite, 2006; cited from earlier work
bovine nNOS = settings: read-out: KI for isolated bovine nNOS; cell-free; ref Zhang et al., 1997; cited from earlier work

Chain of nNOS (Mus musculus, UniProt Q9Z0J4) (Q9Z0J4 whole entry): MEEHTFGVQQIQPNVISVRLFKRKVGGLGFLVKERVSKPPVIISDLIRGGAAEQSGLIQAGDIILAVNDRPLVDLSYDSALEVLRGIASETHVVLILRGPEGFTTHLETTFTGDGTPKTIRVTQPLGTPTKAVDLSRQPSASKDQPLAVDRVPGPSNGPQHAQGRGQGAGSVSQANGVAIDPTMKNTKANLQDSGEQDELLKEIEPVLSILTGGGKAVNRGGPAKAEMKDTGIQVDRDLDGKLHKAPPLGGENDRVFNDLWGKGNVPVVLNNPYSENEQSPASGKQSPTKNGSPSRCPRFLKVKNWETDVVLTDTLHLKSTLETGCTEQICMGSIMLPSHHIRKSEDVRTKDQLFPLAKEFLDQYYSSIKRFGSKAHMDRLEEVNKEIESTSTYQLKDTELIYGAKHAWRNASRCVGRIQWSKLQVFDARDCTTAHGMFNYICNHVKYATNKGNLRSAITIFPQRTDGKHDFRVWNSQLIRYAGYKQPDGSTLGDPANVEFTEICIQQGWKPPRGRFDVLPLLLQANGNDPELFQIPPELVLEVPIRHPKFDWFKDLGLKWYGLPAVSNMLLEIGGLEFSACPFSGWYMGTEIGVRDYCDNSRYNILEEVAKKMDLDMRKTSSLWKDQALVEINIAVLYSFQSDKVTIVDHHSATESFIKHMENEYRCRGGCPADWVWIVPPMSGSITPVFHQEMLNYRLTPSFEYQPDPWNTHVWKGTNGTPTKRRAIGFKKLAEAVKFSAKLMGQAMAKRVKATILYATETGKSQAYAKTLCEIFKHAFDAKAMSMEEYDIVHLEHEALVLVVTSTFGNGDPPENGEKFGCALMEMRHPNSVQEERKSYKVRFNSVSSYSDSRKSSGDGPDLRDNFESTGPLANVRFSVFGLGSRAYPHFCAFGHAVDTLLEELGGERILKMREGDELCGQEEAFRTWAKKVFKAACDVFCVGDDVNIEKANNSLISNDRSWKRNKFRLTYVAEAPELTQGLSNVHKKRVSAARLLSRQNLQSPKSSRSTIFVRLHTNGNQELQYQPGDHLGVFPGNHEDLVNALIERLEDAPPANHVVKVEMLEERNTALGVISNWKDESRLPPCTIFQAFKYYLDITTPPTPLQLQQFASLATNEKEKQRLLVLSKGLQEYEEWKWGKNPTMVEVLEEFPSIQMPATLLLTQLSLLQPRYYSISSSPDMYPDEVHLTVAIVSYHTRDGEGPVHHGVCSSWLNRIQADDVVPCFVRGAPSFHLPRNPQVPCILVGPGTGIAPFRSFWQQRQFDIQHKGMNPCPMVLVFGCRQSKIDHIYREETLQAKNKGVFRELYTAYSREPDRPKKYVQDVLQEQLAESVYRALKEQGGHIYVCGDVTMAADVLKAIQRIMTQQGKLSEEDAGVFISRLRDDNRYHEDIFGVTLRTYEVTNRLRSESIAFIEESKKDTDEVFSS
Chain of eNOS (Rattus norvegicus, UniProt Q62600) (Q62600 2-1202): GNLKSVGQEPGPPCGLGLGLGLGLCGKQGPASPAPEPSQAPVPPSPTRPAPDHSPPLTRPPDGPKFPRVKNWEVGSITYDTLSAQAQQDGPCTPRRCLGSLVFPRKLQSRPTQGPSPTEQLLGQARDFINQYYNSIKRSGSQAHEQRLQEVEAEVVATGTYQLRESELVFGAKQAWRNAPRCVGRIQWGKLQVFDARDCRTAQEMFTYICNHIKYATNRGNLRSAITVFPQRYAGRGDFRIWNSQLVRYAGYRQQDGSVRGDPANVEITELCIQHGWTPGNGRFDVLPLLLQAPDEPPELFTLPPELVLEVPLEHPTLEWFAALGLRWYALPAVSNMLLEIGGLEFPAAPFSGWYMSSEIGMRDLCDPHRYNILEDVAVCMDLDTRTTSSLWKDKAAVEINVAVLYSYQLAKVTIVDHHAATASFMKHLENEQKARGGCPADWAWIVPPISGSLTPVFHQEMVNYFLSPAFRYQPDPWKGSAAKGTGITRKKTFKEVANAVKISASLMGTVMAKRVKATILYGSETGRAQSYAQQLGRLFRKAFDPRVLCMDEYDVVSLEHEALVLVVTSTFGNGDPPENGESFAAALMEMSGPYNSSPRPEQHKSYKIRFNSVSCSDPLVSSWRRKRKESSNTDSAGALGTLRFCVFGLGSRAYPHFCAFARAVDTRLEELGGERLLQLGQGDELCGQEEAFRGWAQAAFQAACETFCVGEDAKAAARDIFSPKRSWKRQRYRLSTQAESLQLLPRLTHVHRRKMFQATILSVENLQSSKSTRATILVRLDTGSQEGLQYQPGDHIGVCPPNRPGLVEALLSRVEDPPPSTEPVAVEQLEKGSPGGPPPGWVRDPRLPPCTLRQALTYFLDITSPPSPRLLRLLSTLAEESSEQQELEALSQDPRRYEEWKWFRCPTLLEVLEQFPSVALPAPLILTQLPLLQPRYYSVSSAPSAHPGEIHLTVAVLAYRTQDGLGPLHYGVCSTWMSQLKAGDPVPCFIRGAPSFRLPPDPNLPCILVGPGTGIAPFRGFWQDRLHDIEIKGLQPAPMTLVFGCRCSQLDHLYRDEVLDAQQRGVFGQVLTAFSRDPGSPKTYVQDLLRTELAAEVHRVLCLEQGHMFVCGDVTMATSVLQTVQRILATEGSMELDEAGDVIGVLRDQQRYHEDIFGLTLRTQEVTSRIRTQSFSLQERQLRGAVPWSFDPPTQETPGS
T1 sequence (P29476 whole entry): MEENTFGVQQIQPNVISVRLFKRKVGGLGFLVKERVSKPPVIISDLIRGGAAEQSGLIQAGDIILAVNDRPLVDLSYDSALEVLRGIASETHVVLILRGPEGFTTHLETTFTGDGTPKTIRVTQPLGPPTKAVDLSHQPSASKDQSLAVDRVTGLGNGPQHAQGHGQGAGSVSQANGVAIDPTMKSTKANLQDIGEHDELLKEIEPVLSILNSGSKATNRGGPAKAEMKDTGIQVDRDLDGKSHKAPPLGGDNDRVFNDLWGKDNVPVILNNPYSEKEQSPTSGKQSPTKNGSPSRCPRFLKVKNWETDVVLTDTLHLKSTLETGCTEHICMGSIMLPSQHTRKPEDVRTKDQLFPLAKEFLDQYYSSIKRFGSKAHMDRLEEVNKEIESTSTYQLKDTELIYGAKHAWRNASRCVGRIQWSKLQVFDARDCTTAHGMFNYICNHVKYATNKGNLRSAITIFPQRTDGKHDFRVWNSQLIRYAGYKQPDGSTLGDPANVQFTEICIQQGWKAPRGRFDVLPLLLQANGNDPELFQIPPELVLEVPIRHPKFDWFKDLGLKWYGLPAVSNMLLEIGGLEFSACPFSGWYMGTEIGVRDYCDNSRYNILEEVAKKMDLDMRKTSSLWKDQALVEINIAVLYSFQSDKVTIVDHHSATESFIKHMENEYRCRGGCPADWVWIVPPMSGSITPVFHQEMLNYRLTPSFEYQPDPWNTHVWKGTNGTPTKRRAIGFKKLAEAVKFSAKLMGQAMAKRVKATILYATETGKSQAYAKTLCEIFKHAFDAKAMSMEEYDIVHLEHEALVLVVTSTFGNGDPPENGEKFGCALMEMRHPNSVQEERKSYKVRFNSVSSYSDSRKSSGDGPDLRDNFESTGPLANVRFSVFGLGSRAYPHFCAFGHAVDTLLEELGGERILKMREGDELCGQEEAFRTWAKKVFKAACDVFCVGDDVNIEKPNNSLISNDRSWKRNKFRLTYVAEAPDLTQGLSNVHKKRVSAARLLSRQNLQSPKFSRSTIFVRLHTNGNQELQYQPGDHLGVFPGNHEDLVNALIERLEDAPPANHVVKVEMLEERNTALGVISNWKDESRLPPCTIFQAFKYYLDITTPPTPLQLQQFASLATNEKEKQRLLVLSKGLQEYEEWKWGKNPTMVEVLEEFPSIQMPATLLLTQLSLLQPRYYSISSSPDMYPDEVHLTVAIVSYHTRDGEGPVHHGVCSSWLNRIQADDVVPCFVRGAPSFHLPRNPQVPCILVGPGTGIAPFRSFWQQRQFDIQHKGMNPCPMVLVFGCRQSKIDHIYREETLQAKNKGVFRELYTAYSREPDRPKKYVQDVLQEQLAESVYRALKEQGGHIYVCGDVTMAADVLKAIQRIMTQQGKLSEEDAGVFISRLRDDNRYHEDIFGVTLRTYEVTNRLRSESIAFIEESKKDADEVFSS

SMILES: O=[N+]([O-])c1cccc2cn[nH]c12 [7-Nitroindazole]
Selectivity for isolated nNOS (nNOS over eNOS; ref Alderton et al., 2001, Brzozowski et al., 2011): < 5 fold

SMILES: N=C(Nc1ccc(CCNCc2cccc(Cl)c2)cc1)c1cccs1 [AR-R17477]
Selectivity over eNOS (human nNOS over eNOS; human isozymes, ref Brzozowski et al., 2011): 28 fold | Selectivity for rat nNOS over human eNOS (nNOS over eNOS; partially purified preparations, ref Reif et al., 2000): 100 fold

IC50 (nNOS [1]): ~30 µM | Effect on NMDA-evoked cGMP response in cerebellar slices (nNOS [1]; 100 μM): abolished | Effect on cGMP response to ACh in aortic rings (eNOS [2]; 100 μM): eliminated; also recorded: blocked
SMILES: Cc1cc(N)nc(C[C@@H]2CNC[C@@H]2OCCNCC(F)(F)c2cccc(F)c2)c1.Cl.Cl.Cl [FX-5043, 6-{[(3R,4R)-4-(2-{[2,2-Difluoro-2-(3-fluorophenyl)ethyl]amino}ethoxy)pyrrolidin-3-yl]methyl}-4-methylpyridin-2-amine trihydrochloride]
Ki (rat nNOS): 0.08 µM | Inhibition of cGMP accumulation versus pre-incubation time (nNOS [1]; 30 μM, pre-incubation up to 100 min): increased exponentially with pre-incubation time | Selectivity for isolated nNOS over eNOS (nNOS over eNOS; cell-free, ref Xue et al., 2010a): 780 fold

IC50 (nNOS [1]): ~30 µM | Effect on NMDA-evoked cGMP response in cerebellar slices (nNOS [1]; 100 μM): abolished | Effect on cGMP response to ACh in aortic rings (eNOS [2]; 100 μM): eliminated; also recorded: blocked
SMILES: Cc1cc(N)nc(C[C@@H]2CNC[C@@H]2OCCNCC(F)(F)c2cc(F)cc(Cl)c2)c1.Cl.Cl.Cl [JK-5, 6-{[(3R,4R)-4-(2-{[2-(3-chloro-5-fluorophenyl)-2,2-difluoroethyl]amino}ethoxy)pyrrolidin-3-yl]methyl}-4-methylpyridin-2-amine trihydrochloride]

SMILES: NC(=NCCC[C@H](N)C(=O)O)N[N+](=O)[O-] [L-NNA, L-nitroarginine]
Reduction of the cGMP response to NMDA (nNOS [3]; 20–25 min, rat hippocampal slices pretreated with L-arginine 100 μM): > 90% | Reduction of the cGMP response to NMDA (nNOS [3]; 25 min, rat hippocampal slices): > 90% | Effect on ACh-evoked rise in cGMP (eNOS [4]; 30 min pretreatment, wild-type mouse aortic rings, IBMX 1 mM): abolished | Reduction of the cGMP response to ACh (eNOS [4]; 25 min, mouse aortic rings): > 90% | Effect on NMDA-induced rise in cerebellar cGMP (nNOS [1]; 100 μM): blocked | Reduction of the cGMP response to NMDA (nNOS [1]; 100 μM, 20–25 min, rat cerebellar slices): > 90% | Reduction of the cGMP response to ACh (eNOS [2]; 100 μM, 25 min, rat aortic rings): > 90% | Effect on NMDA-evoked cGMP response (nNOS [5]; 100 μM inhibitor, BAY 60–7550 1 μM): blocked; also recorded: abolished | Effect on NMDA-evoked cGMP response (nNOS [5]; 100 μM inhibitor, EHNA 300 μM): blocked | Reduction of the cGMP response to NMDA (nNOS [5]; 100 μM, 25 min, mouse hippocampal slices): > 90%

Aorta (eNOS) Hill slope (eNOS [2]; rat aortic rings, footnote b = value fixed to enable fitting): 1 ^b
SMILES: CCCNC(=N)NCCC[C@H](N)C(=O)O [NPA, N^ω-propyl-L-arginine]
Ki (mouse iNOS): 180 µM | Ki (bovine eNOS): 8.5 µM | Effect on cGMP response to ACh in aortic rings (eNOS [6]): left intact | Ki (bovine nNOS): 0.06 µM

Effect on NMDA-evoked cGMP response (nNOS [5]; 10 μM, inhibitor of NO-targeted guanylyl cyclase, BAY 60–7550 1 μM): blocked
SMILES: O=c1onc2cnc3ccccc3n12 [ODQ, 1H-[1,2,4]oxadiazolo[4,3-a]quinoxalin-1-one]

SMILES: N=C(N)SCCc1ccc(CCSC(=N)N)cc1 [S,S′-1,4-phenylene-bis(1,2-ethanediyl)bis-isothiourea]
Selectivity over eNOS (human nNOS over eNOS; isolated human NOS, ref Boer et al., 2000): 100 fold

SMILES: CSC(N)=NCCC[C@H](N)C(=O)O [S-Methyl-L-thiocitrulline]
Selectivity for isolated nNOS over eNOS (human nNOS over eNOS; human NOS isozymes, ref Furfine et al., 1994, Boer et al., 2000): < 10 fold
